For 55 sequences, folding enthalpy and Tm results are on record in the array DNA melting data of Ke et al. (doi:10.1101/2024.01.08.574731).

A short description of data set [1]: folding enthalpy; higher = less favourable; fluorescence melt of hairpins on a sequencing array, two-state fit. To be noted: sodium 0.088 M. The method, boiled down: (§1)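 On a sequenced MiSeq flow cell, library hairpins with annealed Cy3 and quencher oligos were imaged for Cy3 fluorescence in 2.5 °C steps up to 60 °C, in 50 mM Na-HEPES pH 8.0, 25 mM NaCl. Normalisation used pre-quench Cy3 and control constructs. Bootstrapped two-state fits gave melting temperature and folding enthalpy, combined by inverse variance across four replicates and with fitted temperatures raised by 9.35 °C to match UV melts.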

Data set [2] in a line: melting temperature; fluorescence melt of hairpins on a sequencing array, two-state fit, raised by 9.35 °C to match UV melts. The conditions noted are these: sodium 0.088 M. The method, boiled down:
as §1

On to GACCTGCGAAAGCATGTC (((.(((....))).))), for which the folding enthalpy in data set [1] was -28.4 kcal/mol. In addition, the Tm in data set [2] turned out to be 49.9 °C.
The like results for CGAACGAAAGTTCG (((((....))))) were, in that order, -29.2 kcal/mol and 68.7 °C.
Consider GGATCAGGAAACTGATCC (((((((....))))))), for which, in data set [1], the folding enthalpy was -44.2 kcal/mol. Further, the Tm in data set [2] was determined as 64.5 °C.
On to TGTCCGAAAGGACA (((((....))))), for which the folding enthalpy in data set [1] is -13.6 kcal/mol. Further, in data set [2], the Tm stood at 68.8 °C.
For GAATGGGGAAACCCACTC ((.((((....)))).)), the folding enthalpy in data set [1] was -13.1 kcal/mol. Also, the Tm in data set [2] turned out to be 30 °C.
Regarding GTTTAGCGAAAGCTAAC (((.(((....)))))), the folding enthalpy in data set [1] was -11.7 kcal/mol. In data set [2], the Tm amounted to 44.1 °C.
Turning to GATCGCGAGCGCGATC ((((((....)))))), in data set [1], the folding enthalpy is -35.4 kcal/mol. The Tm in data set [2] worked out at 67.2 °C.
Regarding GCGACAGCTCGC ((((....)))), in data set [1], the folding enthalpy is -9.44 kcal/mol. The Tm in data set [2] came to 67 °C.
As for GAGCCAGGAAACCAGCTC ((((..(....)..)))), the folding enthalpy in data set [1] was -24.6 kcal/mol. The Tm in data set [2] stood at 34.9 °C.
Take GAGCGAGAAATCGCTC ((((((....)))))): the folding enthalpy in data set [1] is -30.4 kcal/mol. Besides, in data set [2], the Tm was 67.4 °C.
Turning to GGGGTCGAAAGACACCC ((((((....))).))), the folding enthalpy in data set [1] is -18.2 kcal/mol. Further, the Tm in data set [2] came out at 63.1 °C.
Regarding GAAAAGCGAAAGCTGTTC (((.(((....))).))), the folding enthalpy in data set [1] was -18 kcal/mol. The Tm in data set [2] was 44.9 °C.
For GGTGTCACGAAAGTGACC (((..(((....)))))), in data set [1], the folding enthalpy was -10.2 kcal/mol. Also, the Tm in data set [2] was found to be 50 °C.
For GTCCCCGAAAGGGCGGAC ((((((....)))..))), the folding enthalpy in data set [1] was -15.4 kcal/mol. Further, the Tm in data set [2] stood at 42.8 °C.
For the sequence GCTCTCGGAAACGAAAGC (((.(((....))).))), in data set [1], the folding enthalpy is -28.5 kcal/mol. For the same sequence, in data set [2], the Tm was determined as 39.4 °C.
As to GTATTTGGAAACAAGTAC (((.(((....))).))), the folding enthalpy in data set [1] is -20.6 kcal/mol. Also, the Tm in data set [2] is 35.7 °C.
As to GCCGACGAAAGTCCCGGC ((((((....)))..))), the folding enthalpy in data set [1] is -20.9 kcal/mol. Further, the Tm in data set [2] amounted to 49.6 °C.
In the case of GGATAATCGAAAGATTCC (((..(((....)))))), the folding enthalpy in data set [1] is -14 kcal/mol. In data set [2], the Tm was found to be 27.6 °C.
Turning to GCGGACGAAAGTCCCGC ((((((....))).))), the folding enthalpy in data set [1] was -20.8 kcal/mol. The Tm in data set [2] came out at 67.1 °C.
GAACACGAAAGTGAATTC ((((((....)))..))): the folding enthalpy in data set [1] is -13.3 kcal/mol. The Tm in data set [2] came out at 25.1 °C.
With GAATTAGAAATAATTC ((((((....)))))), the folding enthalpy in data set [1] was -18.5 kcal/mol. Besides, the Tm in data set [2] stood at 33.3 °C.
GAAGTAGGAAACTACTTC (((((((....))))))): the folding enthalpy in data set [1] is -42.6 kcal/mol. Also, the Tm in data set [2] was 52.5 °C.
For the sequence GATATGGCGAAAGCCATC (((..(((....)))))), the folding enthalpy in data set [1] is -7.03 kcal/mol. Besides, the Tm in data set [2] was found to be 34.2 °C.
GGCCAGGGAAACCCGGCC ((((.((....)).)))): the folding enthalpy in data set [1] was -40.9 kcal/mol. For the same sequence, the Tm in data set [2] was 62.1 °C.
As to GTAGGTGGAAACATCTAC ((((.((....)).)))), the folding enthalpy in data set [1] was -31.3 kcal/mol. In data set [2], the Tm turned out to be 42.4 °C.
For GATGCCGAAAGGCAGATC ((((((....)))..))), the folding enthalpy in data set [1] is -15.6 kcal/mol. Besides, the Tm in data set [2] was determined as 52.2 °C.
GCCCGCGGAAACGCAGGC (((.(((....))).))): in data set [1], the folding enthalpy was -32.4 kcal/mol. Besides, in data set [2], the Tm came out at 62.4 °C.
Take GATTCGGGAAACTGAATC (((((.(....).))))): the folding enthalpy in data set [1] was -40.8 kcal/mol. Moreover, the Tm in data set [2] was determined as 45 °C.
The like results for GATCTTAGTAAAGATC ((((((....)))))) were, in that order, -30.3 kcal/mol and 43.1 °C.
On the same counts, the results for GATCCCGTGGGGATC ((((((...)))))) are -32.4 kcal/mol and 64.5 °C.
For GCGCCGCGAAAGCCCCGC (((..((....))..))), in data set [1], the folding enthalpy was -17.7 kcal/mol. Moreover, in data set [2], the Tm turned out to be 39 °C.
As to GCGGTCGAAAGACCACGC ((((((....)))..))), the folding enthalpy in data set [1] was -17 kcal/mol. The Tm in data set [2] was determined as 57 °C.
As for GGTCTTGGAAACAGGACC ((((.((....)).)))), the folding enthalpy in data set [1] was -36.3 kcal/mol. Also, the Tm in data set [2] came out at 49.2 °C.
With GACCTACGAAAGTATGTC (((.(((....))).))), in data set [1], the folding enthalpy is -33.4 kcal/mol. In addition, the Tm in data set [2] was 41 °C.
As for GCGTAGTTACGC ((((....)))), the folding enthalpy in data set [1] is -22.4 kcal/mol. Also, the Tm in data set [2] stood at 54.4 °C.
The like results for GAATCCGAAAGGATTTC ((((((....))).))) were, in that order, -13.8 kcal/mol and 48.6 °C.
Consider GTTACACGAAAGTGAAAC (((.(((....))).))), for which, in data set [1], the folding enthalpy was -23.6 kcal/mol. Further, the Tm in data set [2] came to 45.3 °C.
On to GCACCGCGAAAGCTGAGC ((.(.((....)).).)), for which, in data set [1], the folding enthalpy is -14.4 kcal/mol. Moreover, the Tm in data set [2] turned out to be 37.5 °C.
GTAAACGGAAACGTTTAC (((((((....))))))): the folding enthalpy in data set [1] is -47.3 kcal/mol. Also, in data set [2], the Tm was found to be 57.8 °C.
For the sequence GCGAAGCGAAAGCAGCGC (((..((....))..))), in data set [1], the folding enthalpy was -16.6 kcal/mol. Moreover, the Tm in data set [2] stood at 57.7 °C.
Turning to GAGTGCGAAAGCAGCCTC ((((((....)))..))), the folding enthalpy in data set [1] is -13.2 kcal/mol. Also, in data set [2], the Tm was 34.5 °C.
With GAACACGAAAGTGGCTTC ((((((....)))..))), the folding enthalpy in data set [1] is -23 kcal/mol. Further, the Tm in data set [2] came out at 45.4 °C.
As for GTGCCACGAAAGTGACAC (((.(((....))).))), the folding enthalpy in data set [1] was -40.9 kcal/mol. In addition, in data set [2], the Tm amounted to 56.5 °C.
The like results for GCGGCGCGAAAGCCCGGC ((.(.((....)).).)) were, in that order, -14.6 kcal/mol and 59.8 °C.
Consider GACATGCGAAAGCAAGTC (((.(((....))).))), for which, in data set [1], the folding enthalpy was -25.5 kcal/mol. The Tm in data set [2] is 53.3 °C.
In the case of GACCCCGAAAGGGCGTC ((((((....))).))), the folding enthalpy in data set [1] was -36.6 kcal/mol. In addition, the Tm in data set [2] is 56.7 °C.
For the sequence GATCCGACGAAAGTCATC (((..(((....)))))), in data set [1], the folding enthalpy is -9.01 kcal/mol. Further, in data set [2], the Tm was 25.9 °C.
On the same counts, the results for GATCCGTTAGCGGATC ((((((....)))))) are -39.9 kcal/mol and 60.8 °C.
Regarding GCACAGGGAAACCTGTGC (((((((....))))))), in data set [1], the folding enthalpy was -38 kcal/mol. Besides, in data set [2], the Tm was 69.3 °C.
For GATCTATCTTAGATC ((((((...)))))), the folding enthalpy in data set [1] was -24.6 kcal/mol. Besides, the Tm in data set [2] came to 41.4 °C.
Consider GGCTAGCGAAAGCTGCC (((.(((....)))))), for which the folding enthalpy in data set [1] was -22.7 kcal/mol. The Tm in data set [2] is 64.3 °C.
With GATGCCGAAAGGCCGATC ((((((....)))..))), the folding enthalpy in data set [1] is -10.3 kcal/mol. Further, the Tm in data set [2] came out at 25.2 °C.
GTAGCTGGAAACAGCCAC ((.((((....)))).)): the folding enthalpy in data set [1] is -14.3 kcal/mol. The Tm in data set [2] was 37.7 °C.
With GTCTTTGGAAACAAGGAC (((.(((....))).))), the folding enthalpy in data set [1] is -31.1 kcal/mol. Moreover, in data set [2], the Tm was determined as 41.5 °C.
For the sequence GCGGGAGGCCGC ((((....)))), the folding enthalpy in data set [1] is -18.4 kcal/mol. The Tm in data set [2] came to 57.8 °C.
